According to ChEMBL document CHEMBL1772954, “Antifungal, cytotoxic and SAR studies of a series of N-alkyl, N-aryl and N-alkylphenyl-1,4-pyrrolediones and related compounds” (Bioorg Med Chem, 2011):
≈ marks a conversion by molar mass, not a printed value.

Columns and labels:
[1] = test system: MCF7; assay: Cytotoxicity against human MCF7 cells assessed as cell growth after 2 days by sulforhodamine B assay; format: functional; details: MCF7, 48 h
Outline: (§1)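 NCI cell lines were run by the Monks method: cells were plated with compounds from DMSO stocks and incubated 2 days at 37 °C in 5% CO2, in duplicate. Cells were fixed with cold TCA, stained with 0.4% SRB, and the bound dye was solubilized in 10 mM tris-base and read at 515 nm. The zero-day control was subtracted, and GI50 was taken from the curves.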

[2] = test system: NCI-H460; assay: Cytotoxicity against human H460 cells assessed as cell growth after 2 days by sulforhodamine B assay; format: functional; details: NCI-H460, 48 h; outline: as §1
[3] = test system: SF-268; assay: Cytotoxicity against human SF268 cells assessed as cell growth after 2 days by sulforhodamine B assay; format: functional; details: SF-268, 48 h; outline: as §1
[4] = Cytotoxicity against human erythrocytes assessed as hemolysis by spectrometric analysis; format: cell-based, Erythrocyte
Outline: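 Human heparinized red blood cells were washed in PBS at pH 7.0 and suspended at 4% in sterile 5% glucose. Compounds from DMSO stocks were diluted in 5% glucose to final concentrations of 250 to 0.24 µg/ml and incubated with the cells at 37 °C. Released hemoglobin was read at 540 nm. HC50 is the concentration giving 50% lysis relative to the drug-free value.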

[5] = test system: Candida albicans; assay: Antifungal activity against Candida albicans ATCC 10213; format: functional
Outline: (§2)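 CLSI M27-A3 broth microdilution in RPMI-1640 buffered to pH 7.0 with MOPS. Inoculum 1-5 × 10^3 CFU/mL. Compound twofold dilutions from 250 to 0.24 µg/ml, final DMSO <1%. Incubated at 35 °C in a moist, dark chamber and read at 48 h. MIC is the lowest concentration giving total growth inhibition. For MFC, 5 µL from clear wells was plated in duplicate on SDA; MFC is the lowest concentration with no growth.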

[6] = test system: Candida tropicalis; assay: Antifungal activity against Candida tropicalis C 131 2000; format: functional; outline: as §2
[7] = test system: Saccharomyces cerevisiae; assay: Antifungal activity against Saccharomyces cerevisiae ATCC 9763; format: functional; outline: as §2
[8] = test system: Cryptococcus neoformans; assay: Antifungal activity against Cryptococcus neoformans ATCC 32264; format: functional; outline: as §2
[9] = test system: Aspergillus fumigatus; assay: Antifungal activity against Aspergillus fumigatus ATCC 26934; format: functional
Outline: (§3)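 Broth microdilution per CLSI M38-A2 in RPMI-1640 with MOPS at pH 7.0. Inoculum 1-5 × 10^3 CFU/mL, with twofold compound dilutions spanning 250-0.24 µg/ml (final DMSO <1%). Plates incubated at 35 °C, moist and dark, and read when the control fungus had grown. MIC is total growth inhibition. MFC comes from subculturing clear wells in duplicate onto SDA.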

[10] = test system: Aspergillus flavus; assay: Antifungal activity against Aspergillus flavus ATCC 9170; format: functional; outline: as §3
[11] = test system: Aspergillus niger; assay: Antifungal activity against Aspergillus niger ATCC 9029; format: functional; outline: as §3
[12] = test system: Nannizzia gypsea; assay: Antifungal activity against Microsporum gypseum C 115 2000; format: functional
Outline: (§4)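 Dermatophytes tested by CLSI M38-A2 microdilution in MOPS-buffered RPMI-1640 at pH 7.0. Inoculum 1-5 × 10^3 CFU/mL; compounds 250 to 0.24 µg/ml in twofold steps, final DMSO <1%. Incubated at 28 °C in a moist, dark chamber and read according to control growth. MIC is the lowest concentration with complete inhibition. MFC is the lowest concentration with no growth after duplicate subculture on SDA.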

[13] = test system: Trichophyton rubrum; assay: Antifungal activity against Trichophyton rubrum C 113 2000; format: functional; outline: as §4
[14] = test system: Trichophyton mentagrophytes; assay: Antifungal activity against Trichophyton mentagrophytes ATCC 9972; format: functional; outline: as §4

| Structure (SMILES) | MIC [5] [µg/mL] | MIC [7] [µg/mL] | MIC [8] [µg/mL] | MIC [9] [µg/mL] | MIC [10] [µg/mL] | MIC [11] [µg/mL] | MIC [12] [µg/mL] | MIC [13] [µg/mL] | MIC [14] [µg/mL] | GI50 [1] [µg/mL] | GI50 [2] [µg/mL] | GI50 [3] [µg/mL] | MFC [7] [µg/mL] | MFC [8] [µg/mL] | MFC [9] [µg/mL] | MFC [10] [µg/mL] | MFC [11] [µg/mL] | MFC [12] [µg/mL] | MFC [13] [µg/mL] | MFC [14] [µg/mL] | also measured |
| --- | --- | --- | --- | --- | --- | --- | --- | --- | --- | --- | --- | --- | --- | --- | --- | --- | --- | --- | --- | --- | --- |
| O=C1C=CC(=O)N1c1ccccc1 | 3.9 (≈ 22.5 µM) | 3.9 (≈ 22.5 µM) | 15.6 (≈ 90.3 µM) | 250 (≈ 1440 µM) | 62.5 (≈ 361 µM) | 31.2 (≈ 180 µM) | 7.81 (≈ 45.1 µM) | 3.9 (≈ 22.5 µM) | 7.81 (≈ 45.1 µM) | > 10 | > 10 | > 10 | 7.81 (≈ 45.1 µM) | 62.5 (≈ 361 µM) | > 250 | 125 (≈ 722 µM) | 62.5 (≈ 361 µM) | 15.6 (≈ 90.3 µM) | 7.81 (≈ 45.1 µM) | 7.81 (≈ 45.1 µM) | HC50 [4]: > 250 µg/mL; MFC [5]: 7.81 µg/mL (≈ 45.1 µM); MFC [6]: 15.6 µg/mL (≈ 90.3 µM) |
| C[C@@H]1[C@H](O)[C@@H](C)/C=C/C=C/C=C/C=C/C=C/C=C/C=C/[C@H](O[C@@H]2O[C@H](C)[C@@H](O)[C@H](N)[C@@H]2O)C[C@@H]2O[C@](O)(C[C@@H](O)C[C@@H](O)[C@H](O)CC[C@@H](O)C[C@@H](O)CC(=O)O[C@H]1C)C[C@H](O)[C@H]2C(=O)O [AMPHOTERICIN B] | 0.97 (≈ 1.05 µM) | 0.48 (≈ 0.519 µM) | 0.24 (≈ 0.26 µM) | 0.48 (≈ 0.519 µM) | 0.48 (≈ 0.519 µM) | 0.48 (≈ 0.519 µM) | 0.12 (≈ 0.13 µM) | 0.06 (≈ 0.0649 µM) | 0.06 (≈ 0.0649 µM) | – | – | – | 1.95 (≈ 2.11 µM) | 0.97 (≈ 1.05 µM) | 0.97 (≈ 1.05 µM) | 1.95 (≈ 2.11 µM) | 3.9 (≈ 4.22 µM) | 0.48 (≈ 0.519 µM) | 0.24 (≈ 0.26 µM) | 0.24 (≈ 0.26 µM) | MFC [5]: 1.95 µg/mL (≈ 2.11 µM); MFC [6]: 0.97 µg/mL (≈ 1.05 µM); MIC [6]: 0.48 µg/mL (≈ 0.519 µM) |
| CC(=O)N1CCN(c2ccc(OCC3COC(Cn4ccnc4)(c4ccc(Cl)cc4Cl)O3)cc2)CC1 (centres undefined) [KETOCONAZOLE] | 0.48 (≈ 0.903 µM) | 0.48 (≈ 0.903 µM) | 0.24 (≈ 0.452 µM) | 0.12 (≈ 0.226 µM) | 0.48 (≈ 0.903 µM) | 0.24 (≈ 0.452 µM) | 0.06 (≈ 0.113 µM) | 0.03 (≈ 0.0565 µM) | 0.03 (≈ 0.0565 µM) | – | – | – | 0.97 (≈ 1.83 µM) | 1.95 (≈ 3.67 µM) | 3.9 (≈ 7.34 µM) | 3.9 (≈ 7.34 µM) | 1.95 (≈ 3.67 µM) | 0.24 (≈ 0.452 µM) | 0.12 (≈ 0.226 µM) | 0.12 (≈ 0.226 µM) | MFC [5]: 1.95 µg/mL (≈ 3.67 µM); MFC [6]: 0.97 µg/mL (≈ 1.83 µM) |

Now from value to compound, other results behind:

| MIC [5] [µg/mL] | MIC [7] [µg/mL] | MIC [8] [µg/mL] | MIC [9] [µg/mL] | MIC [10] [µg/mL] | MIC [11] [µg/mL] | MIC [12] [µg/mL] | MIC [13] [µg/mL] | MIC [14] [µg/mL] | Structure (SMILES) | GI50 [1] [µg/mL] | GI50 [2] [µg/mL] | GI50 [3] [µg/mL] | MFC [7] [µg/mL] | MFC [8] [µg/mL] | MFC [9] [µg/mL] | MFC [10] [µg/mL] | MFC [11] [µg/mL] | MFC [12] [µg/mL] | MFC [13] [µg/mL] | MFC [14] [µg/mL] | also measured |
| --- | --- | --- | --- | --- | --- | --- | --- | --- | --- | --- | --- | --- | --- | --- | --- | --- | --- | --- | --- | --- | --- |
| 3.9 (≈ 19.4 µM) | 3.9 (≈ 19.4 µM) | 7.81 (≈ 38.8 µM) | 31.2 (≈ 155 µM) | 31.2 (≈ 155 µM) | 15.6 (≈ 77.7 µM) | 3.9 (≈ 19.4 µM) | 1.95 (≈ 9.69 µM) | 7.81 (≈ 38.8 µM) | O=C1C=CC(=O)N1CCc1ccccc1 | 3.6 (≈ 17.9 µM) | 4.7 (≈ 23.4 µM) | 4.1 (≈ 20.4 µM) | 7.81 (≈ 38.8 µM) | 15.6 (≈ 77.7 µM) | 31.2 (≈ 155 µM) | 31.2 (≈ 155 µM) | 15.6 (≈ 77.7 µM) | 7.81 (≈ 38.8 µM) | 3.9 (≈ 19.4 µM) | 15.6 (≈ 77.7 µM) | HC50 [4]: > 250 µg/mL; MIC [6]: 15.6 µg/mL (≈ 77.7 µM) |
| 3.9 (≈ 18.1 µM) | 0.97 (≈ 4.51 µM) | 15.6 (≈ 72.6 µM) | 15.6 (≈ 72.6 µM) | 31.2 (≈ 145 µM) | 15.6 (≈ 72.6 µM) | 0.97 (≈ 4.51 µM) | 1.95 (≈ 9.06 µM) | 3.9 (≈ 18.1 µM) | O=C1C=CC(=O)N1CCCc1ccccc1 | 5.2 (≈ 24.2 µM) | > 10 | 5.8 (≈ 26.9 µM) | 1.95 (≈ 9.06 µM) | 31.2 (≈ 145 µM) | 31.2 (≈ 145 µM) | 62.5 (≈ 290 µM) | 15.6 (≈ 72.6 µM) | 1.95 (≈ 9.06 µM) | 1.95 (≈ 9.06 µM) | 7.81 (≈ 36.3 µM) | HC50 [4]: > 250 µg/mL; MFC [6]: 15.6 µg/mL (≈ 72.6 µM); MIC [6]: 3.9 µg/mL (≈ 18.1 µM) |
| 3.9 (≈ 17 µM) | 0.97 (≈ 4.23 µM) | 15.6 (≈ 68.2 µM) | 15.6 (≈ 68.2 µM) | 7.81 (≈ 34.1 µM) | 7.81 (≈ 34.1 µM) | 0.97 (≈ 4.23 µM) | 0.48 (≈ 2.09 µM) | 3.9 (≈ 17 µM) | O=C1C=CC(=O)N1CCCCc1ccccc1 | > 10 | > 10 | > 10 | 1.95 (≈ 8.5 µM) | 31.2 (≈ 136 µM) | 31.2 (≈ 136 µM) | 15.6 (≈ 68.2 µM) | 7.81 (≈ 34.1 µM) | 1.95 (≈ 8.5 µM) | 0.97 (≈ 4.23 µM) | 7.81 (≈ 34.1 µM) | HC50 [4]: > 250 µg/mL; MFC [5]: 7.81 µg/mL (≈ 34.1 µM); MFC [6]: 15.6 µg/mL (≈ 68.2 µM); MIC [6]: 7.81 µg/mL (≈ 34.1 µM) |
| 3.9 (≈ 20.8 µM) | 7.81 (≈ 41.7 µM) | 7.81 (≈ 41.7 µM) | 125 (≈ 668 µM) | 62.5 (≈ 334 µM) | 31.2 (≈ 167 µM) | 3.9 (≈ 20.8 µM) | 3.9 (≈ 20.8 µM) | 3.9 (≈ 20.8 µM) | O=C1C=CC(=O)N1Cc1ccccc1 | > 10 | > 10 | > 10 | 15.6 (≈ 83.5 µM) | 15.6 (≈ 83.5 µM) | 250 (≈ 1340 µM) | 125 (≈ 668 µM) | 62.5 (≈ 334 µM) | 7.81 (≈ 41.7 µM) | 7.81 (≈ 41.7 µM) | 7.81 (≈ 41.7 µM) | HC50 [4]: > 250 µg/mL; MFC [5]: 7.81 µg/mL (≈ 41.7 µM); MIC [6]: 15.6 µg/mL (≈ 83.5 µM) |
